Results from ChEMBL document CHEMBL3414463, “Discovery of potent and selective 8-fluorotriazolopyridine c-Met inhibitors” (J Med Chem, 2015).

What was measured:
[1] = target: T1, Hepatocyte growth factor receptor (Homo sapiens, UniProt P08581); assay: Inhibition of recombinant c-Met kinase domain (unknown origin) incubated for 30 mins using gastrin peptide substrate by HTRF assay
[2] = target: T1, Hepatocyte growth factor receptor; assay: Inhibition of HGF-stimulated c-Met autophosphorylation in serum starved human PC3 cells pre-incubated for 1 hr followed by human recombinant HGF stimulation for 10 mins by quantitative electrochemiluminescence immunoassay; assay type: cell-based, PC-3
How it was run: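 Serum-starved PC-3 cells (plated in high-glucose DMEM/10% FBS, then 16 h in low-glucose DMEM with 0.1% BSA) were treated with a 10-point inhibitor dilution for 1 h at 37 °C. Cells were then stimulated with 200 ng/mL recombinant human HGF for 10 min and lysed. Phospho-c-Met was captured with biotinylated anti-c-Met and 4G10 by electrochemiluminescence. IC50, n ≥ 2.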

[3] = Clearance in Sprague-Dawley rat at 0.25 mg/kg, iv; assay type: ADME, organism-based; parameters: dose 0.25 mg/kg, route intravenous; settings: Sprague-Dawley, in vivo
[4] = Volume of distribution at steady state in Sprague-Dawley rat at 0.25 mg/kg, iv; assay type: ADME, organism-based; parameters: dose 0.25 mg/kg, route intravenous; settings: in vivo, read-out: Vdss
How it was run: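 Male Sprague-Dawley rats were given a single IV dose of 0.25 mg/kg. The vehicle was DMSO, or for some compounds 20% (w/v) hydroxypropyl β-cyclodextrin in water adjusted to pH 3.5 with MSA. NC marks cases where the terminal disposition rate constant could not be characterized for lack of slope.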

[5] = Half life in Sprague-Dawley rat at 0.25 mg/kg, iv; assay type: ADME, organism-based; parameters: dose 0.25 mg/kg, route intravenous; settings: in vivo
[6] = AUC (0 to infinity) in Sprague-Dawley rat at 0.25 mg/kg, iv; assay type: ADME, organism-based, Plasma; parameters: dose 0.25 mg/kg, route intravenous, time infinity; settings: Sprague-Dawley, plasma
[7] = Oral bioavailability in Sprague-Dawley rat at 2 mg/kg; assay type: ADME, organism-based; settings: in vivo
How it was run: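 Male Sprague-Dawley rats given 2.0 mg/kg orally in 2% (w/v) hydroxypropylmethylcellulose, 1% (w/v) Tween 80 in water, pH 2.2 (adjusted with HCl or MSA). Some inhibitors instead used 10% (v/v) dimethylacetamide in the same vehicle.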

[8] = target: Cytochrome P450 2D6 (Homo sapiens, UniProt P10635); assay: Inhibition of CYP2D6 (unknown origin); assay type: ADME
[9] = target: Cytochrome P450 3A4 (Homo sapiens, UniProt P08684); assay: Inhibition of CYP3A4 (unknown origin); assay type: ADME
[10] = system: Liver microsome; assay: Stability in human liver microsomes assessed as compound turnover rate; assay type: ADME
[11] = system: Liver microsome; assay: Stability in rat liver microsomes assessed as compound turnover rate; assay type: ADME
[12] = Drug level in mouse liver microsomes treated with 5-(8-Fluoro-3-(1-(3-methoxyquinolin-6-yl)ethyl)[1,2,4]-triazolo[4,3-a]pyridin-6-yl)-3-methylisoxazole assessed as compound formation in presence of NADPH by LC-MS/MS method; assay type: ADME
How it was run: (§1)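 Compound incubated with NADPH in mouse, rat, dog, monkey or human liver microsomes. Metabolites were identified by accurate mass spectrometry and MS/MS, and selected ion chromatograms were used to build metabolite profiles.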

[13] = system: Liver microsome; assay: Drug level in rat liver microsomes treated with 5-(8-Fluoro-3-(1-(3-methoxyquinolin-6-yl)ethyl)[1,2,4]-triazolo[4,3-a]pyridin-6-yl)-3-methylisoxazole assessed as compound formation in presence of NADPH by LC-MS/MS method; assay type: ADME; how it was run: as §1
[14] = system: Liver microsome; assay: Drug level in dog liver microsomes treated with 5-(8-Fluoro-3-(1-(3-methoxyquinolin-6-yl)ethyl)[1,2,4]-triazolo[4,3-a]pyridin-6-yl)-3-methylisoxazole assessed as compound formation in presence of NADPH by LC-MS/MS method; assay type: ADME, Canis lupus familiaris; how it was run: as §1
[15] = system: Liver microsome; assay: Drug level in dog liver microsomes treated with 5-(8-Fluoro-3-(1-(3-(2-methoxyethoxy)quinolin-6-yl)ethyl)-[1,2,4]triazolo[4,3-a]pyridin-6-yl)-3-methylisoxazole assessed as compound formation in presence of NADPH by LC-MS/MS method; assay type: ADME, Canis lupus familiaris; how it was run: as §1
[16] = system: Liver microsome; assay: Drug level in human liver microsomes treated with 5-(8-Fluoro-3-(1-(3-(2-methoxyethoxy)quinolin-6-yl)ethyl)-[1,2,4]triazolo[4,3-a]pyridin-6-yl)-3-methylisoxazole assessed as compound formation in presence of NADPH by LC-MS/MS method; assay type: ADME; how it was run: as §1
[17] = system: Liver microsome; assay: Drug level in rat liver microsomes treated with 5-(8-Fluoro-3-(1-(3-(2-methoxyethoxy)quinolin-6-yl)ethyl)-[1,2,4]triazolo[4,3-a]pyridin-6-yl)-3-methylisoxazole assessed as compound formation in presence of NADPH by LC-MS/MS method; assay type: ADME; how it was run: as §1
[18] = Drug level in monkey liver microsomes treated with 5-(8-Fluoro-3-(1-(3-(2-methoxyethoxy)quinolin-6-yl)ethyl)-[1,2,4]triazolo[4,3-a]pyridin-6-yl)-3-methylisoxazole assessed as compound formation in presence of NADPH by LC-MS/MS method; assay type: ADME, Macaca mulatta; settings: rhesus monkey; how it was run: as §1
[19] = Drug level in mouse liver microsomes treated with 5-(8-Fluoro-3-(1-(3-(2-methoxyethoxy)quinolin-6-yl)ethyl)-[1,2,4]triazolo[4,3-a]pyridin-6-yl)-3-methylisoxazole assessed as compound formation in presence of NADPH by LC-MS/MS method; assay type: ADME; how it was run: as §1

Chain of Cytochrome P450 3A4 (P08684 whole entry): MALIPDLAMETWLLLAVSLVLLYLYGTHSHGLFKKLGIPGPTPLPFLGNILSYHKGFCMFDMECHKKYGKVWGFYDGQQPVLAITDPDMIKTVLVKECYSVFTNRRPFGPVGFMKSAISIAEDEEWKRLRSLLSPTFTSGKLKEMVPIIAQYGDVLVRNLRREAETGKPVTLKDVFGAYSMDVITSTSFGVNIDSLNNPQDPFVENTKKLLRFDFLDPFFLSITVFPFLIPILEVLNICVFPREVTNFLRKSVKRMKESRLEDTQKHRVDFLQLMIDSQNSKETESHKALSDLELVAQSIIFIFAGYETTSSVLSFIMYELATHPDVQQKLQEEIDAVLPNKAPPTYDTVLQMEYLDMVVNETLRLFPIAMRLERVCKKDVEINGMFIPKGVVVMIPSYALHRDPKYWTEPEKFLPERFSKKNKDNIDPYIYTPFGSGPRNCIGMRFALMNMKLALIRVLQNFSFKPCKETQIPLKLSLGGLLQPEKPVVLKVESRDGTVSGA
T1 sequence (P08581 whole entry, the tested form may be a part): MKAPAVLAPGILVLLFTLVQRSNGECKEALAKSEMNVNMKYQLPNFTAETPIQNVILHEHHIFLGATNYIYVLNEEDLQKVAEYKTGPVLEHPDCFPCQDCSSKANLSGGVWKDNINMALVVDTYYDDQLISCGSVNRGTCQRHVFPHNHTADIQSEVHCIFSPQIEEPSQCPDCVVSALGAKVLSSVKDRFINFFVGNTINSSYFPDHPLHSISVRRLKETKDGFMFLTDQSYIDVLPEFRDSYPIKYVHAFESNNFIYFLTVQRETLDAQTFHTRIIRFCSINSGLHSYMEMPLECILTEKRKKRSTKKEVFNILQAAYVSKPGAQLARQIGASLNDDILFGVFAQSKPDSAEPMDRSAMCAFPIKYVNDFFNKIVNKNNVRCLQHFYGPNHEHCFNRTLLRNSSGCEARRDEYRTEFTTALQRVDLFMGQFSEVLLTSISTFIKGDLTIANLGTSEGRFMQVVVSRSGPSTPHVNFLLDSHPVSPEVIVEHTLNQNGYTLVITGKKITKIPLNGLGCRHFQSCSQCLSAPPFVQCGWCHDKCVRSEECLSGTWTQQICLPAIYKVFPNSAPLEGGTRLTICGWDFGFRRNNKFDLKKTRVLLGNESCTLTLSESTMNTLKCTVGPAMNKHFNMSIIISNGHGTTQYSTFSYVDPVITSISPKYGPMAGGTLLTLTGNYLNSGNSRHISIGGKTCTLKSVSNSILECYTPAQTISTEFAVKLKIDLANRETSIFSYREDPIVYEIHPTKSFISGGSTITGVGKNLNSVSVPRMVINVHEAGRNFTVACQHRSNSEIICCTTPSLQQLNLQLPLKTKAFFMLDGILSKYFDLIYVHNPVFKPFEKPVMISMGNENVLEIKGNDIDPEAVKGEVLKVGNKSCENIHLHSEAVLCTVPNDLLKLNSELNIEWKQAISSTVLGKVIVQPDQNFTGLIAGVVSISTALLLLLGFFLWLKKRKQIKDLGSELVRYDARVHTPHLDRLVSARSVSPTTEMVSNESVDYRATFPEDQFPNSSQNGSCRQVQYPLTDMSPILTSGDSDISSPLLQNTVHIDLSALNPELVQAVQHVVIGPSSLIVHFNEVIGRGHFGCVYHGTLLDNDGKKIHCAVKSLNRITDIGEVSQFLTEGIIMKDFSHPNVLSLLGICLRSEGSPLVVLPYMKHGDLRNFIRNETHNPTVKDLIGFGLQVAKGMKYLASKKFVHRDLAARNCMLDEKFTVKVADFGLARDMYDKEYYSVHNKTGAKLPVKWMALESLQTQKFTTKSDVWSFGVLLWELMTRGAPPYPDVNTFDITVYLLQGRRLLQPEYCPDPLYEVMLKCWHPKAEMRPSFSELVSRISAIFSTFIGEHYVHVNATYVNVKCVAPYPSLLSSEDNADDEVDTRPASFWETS
Chain of Cytochrome P450 2D6 (P10635 whole entry): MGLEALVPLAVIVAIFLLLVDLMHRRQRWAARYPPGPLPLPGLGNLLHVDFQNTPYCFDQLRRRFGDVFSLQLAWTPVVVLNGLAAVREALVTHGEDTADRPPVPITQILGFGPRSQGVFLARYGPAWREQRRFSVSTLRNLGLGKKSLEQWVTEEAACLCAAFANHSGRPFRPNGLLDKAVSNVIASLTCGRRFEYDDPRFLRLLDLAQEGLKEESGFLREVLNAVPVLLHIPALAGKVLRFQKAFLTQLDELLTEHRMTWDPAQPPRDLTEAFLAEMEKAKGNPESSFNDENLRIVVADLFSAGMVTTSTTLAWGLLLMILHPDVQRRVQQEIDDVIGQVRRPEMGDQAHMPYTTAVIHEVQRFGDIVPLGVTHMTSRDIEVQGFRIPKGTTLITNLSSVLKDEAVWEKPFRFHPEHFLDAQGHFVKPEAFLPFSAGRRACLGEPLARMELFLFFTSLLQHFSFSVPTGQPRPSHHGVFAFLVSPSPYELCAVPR

| SMILES | IC50 [1] | IC50 [2] | clearance [3] | Vd [4] | half-life [5] | AUC(0-inf) [6] | bioavailability [7] | also measured |
| --- | --- | --- | --- | --- | --- | --- | --- | --- |
| Cc1cc(-c2cc(F)c3nnc([C@](C)(F)c4ccc5ncccc5c4)n3c2)sn1 | 5 nM | 6 nM | 30.2 mL/min/kg | 1.07 L/kg | 0.72 h | 0.37 µM·h | 27% | – |
| COc1ccc2c(OCc3nnc4ccc(-c5ccccc5)cn34)ccnc2c1 | 31 nM | – | – | – | – | – | – | – |
| COc1ccc2c(OCc3nnc4c(F)cc(-c5ccccc5)cn34)ccnc2c1 | 7 nM | – | – | – | – | – | – | – |
| c1ccc(-c2ccc3nnc(Cc4ccc5ncccc5c4)n3c2)cc1 | 210 nM | – | – | – | – | – | – | – |
| Fc1cc(-c2ccccc2)cn2c(Cc3ccc4ncccc4c3)nnc12 | 60 nM | – | – | – | – | – | – | – |
| Fc1cc(-c2ccccc2)cn2c(C(F)(F)c3ccc4ncccc4c3)nnc12 | 23 nM | – | – | – | – | – | – | – |
| Fc1cc(-c2ccccn2)cn2c(C(F)(F)c3ccc4ncccc4c3)nnc12 | 12 nM | 32 nM | – | – | – | – | – | inhibition (INH) [8]: Not Active; inhibition (INH) [9]: Not Active |
| Cc1cc(-c2cc(F)c3nnc(C(F)(F)c4ccc5ncccc5c4)n3c2)on1 | 9 nM | 9 nM | 0.667 mL/min/kg | 0.13 L/kg | 2.5 h | 18.5 µM·h | 62% | inhibition (INH) [8]: Not Active; inhibition (INH) [9]: Not Active |
| Cc1ncc(-c2cc(F)c3nnc(C(F)(F)c4ccc5ncccc5c4)n3c2)s1 | 11 nM | 35 nM | – | – | – | – | – | inhibition (INH) [8]: Not Active; inhibition (INH) [9]: Not Active |
| Fc1cc(-c2cscn2)cn2c(C(F)(F)c3ccc4ncccc4c3)nnc12 | 4 nM | 7 nM | 27.8 mL/min/kg | 0.39 L/kg | 0.3 h | 0.38 µM·h | 110% | inhibition (INH) [8]: Not Active; inhibition (INH) [9]: Not Active |
| Cn1cc(-c2cc(F)c3nnc(C(F)(F)c4ccc5ncccc5c4)n3c2)cn1 | 22 nM | 15 nM | 0.167 mL/min/kg | 0.13 L/kg | 6.6 h | 44.4 µM·h | 110% | inhibition (INH) [8]: Not Active; inhibition (INH) [9]: Not Active |
| Fc1cc(-c2cnn(C3CC3)c2)cn2c(C(F)(F)c3ccc4ncccc4c3)nnc12 | 24 nM | 25 nM | 0.167 mL/min/kg | 0.09 L/kg | 4.4 h | 42.6 µM·h | 40% | inhibition (INH) [8]: Not Active; inhibition (INH) [9]: Not Active |
| Cn1cc(-c2cc(F)c3nnc(Cc4ccc5ncccc5c4)n3c2)cn1 | 18 nM | – | – | – | – | – | – | – |
| COc1cnc2ccc(Cc3nnc4c(F)cc(-c5cnn(C)c5)cn34)cc2c1 | 11 nM | – | – | – | – | – | – | – |
| Cn1cc(-c2cc(F)c3nnc(Cc4ccc5ncc(O)cc5c4)n3c2)cn1 | 51 nM | – | – | – | – | – | – | – |
| Cn1cc(-c2cc(F)c3nnc(Cc4ccc5nccnc5c4)n3c2)cn1 | 182 nM | – | – | – | – | – | – | – |
| CC(=O)Nc1nc2ccc(Cc3nnc4c(F)cc(-c5cnn(C)c5)cn34)cc2s1 | 67 nM | – | – | – | – | – | – | – |
| Cn1cc(-c2cc(F)c3nnc(Cc4ccc5nc(N)sc5c4)n3c2)cn1 | 52 nM | – | – | – | – | – | – | – |

| SMILES | IC50 [1] | IC50 [2] | clearance [3] | Vd [4] | half-life [5] | AUC(0-inf) [6] | bioavailability [7] | also measured |
| --- | --- | --- | --- | --- | --- | --- | --- | --- |
| COc1cnc2ccc(C(F)(F)c3nnc4c(F)cc(-c5cc(C)no5)cn34)cc2c1 | 3 nM | 8 nM | < 0.167 mL/min/kg | 0.09 L/kg | – | 101 µM·h | 35% | Stability [10]: Stable; Stability [11]: Stable; inhibition (INH) [8]: Not Active; inhibition (INH) [9]: Not Active |
| COc1cnc2ccc(C(F)(F)c3nnc4c(F)cc(-c5cscn5)cn34)cc2c1 | 2 nM | 7 nM | 1.5 mL/min/kg | 0.18 L/kg | 1.5 h | 6.5 µM·h | 9% | Stability [10]: Stable; Stability [11]: Stable; inhibition (INH) [8]: Not Active; inhibition (INH) [9]: Not Active |
| Cc1cc(-c2cc(F)c3nnc([C@@](C)(F)c4ccc5ncccc5c4)n3c2)sn1 | 780 nM | – | – | – | – | – | – | – |
| COc1cnc2ccc([C@@](C)(F)c3nnc4c(F)cc(-c5cc(C)ns5)cn34)cc2c1 | 5 nM | 4 nM | 22.2 mL/min/kg | 1.25 L/kg | 1.1 h | 0.52 µM·h | 10% | – |
| COc1cnc2ccc([C@@](C)(F)c3nnc4c(F)cc(-c5cc(C)no5)cn34)cc2c1 | 2 nM | 3 nM | 4.17 mL/min/kg | 0.79 L/kg | 2.7 h | 2.4 µM·h | 38% | – |
| COc1cnc2ccc([C@@](C)(F)c3nnc4c(F)cc(-c5cnn(C)c5)cn34)cc2c1 | 5 nM | 7 nM | 4.5 mL/min/kg | 0.64 L/kg | 2.2 h | 2.5 µM·h | 27% | – |
| Cc1cc(-c2cc(F)c3nnc([C@@H](C)c4ccc5ncccc5c4)n3c2)sn1 | 7 nM | 12 nM | 25.5 mL/min/kg | 0.38 L/kg | 0.33 h | 0.44 µM·h | – | – |
| COc1cnc2ccc([C@H](C)c3nnc4c(F)cc(-c5cc(C)ns5)cn34)cc2c1 | 9 nM | 22 nM | – | – | 2.8 h | 10.5 µM·h | – | – |
| COc1cnc2ccc([C@H](C)c3nnc4c(F)cc(-c5cn(C)cn5)cn34)cc2c1 | 1 nM | 4 nM | 4.33 mL/min/kg | 0.37 L/kg | 1.3 h | 2.7 µM·h | 27% | – |
| COc1cnc2ccc([C@H](C)c3nnc4c(F)cc(-c5cnn(C)c5)cn34)cc2c1 | 2 nM | 15 nM | 2.33 mL/min/kg | 0.25 L/kg | 1.8 h | 4.5 µM·h | 13% | – |
| COc1cnc2ccc([C@@H](C)c3nnc4c(F)cc(-c5cc(C)no5)cn34)cc2c1 | 370 nM | – | – | – | – | – | – | – |
| Cc1cc(-c2cc(F)c3nnc(C(C)(C)c4ccc5ncc(O)cc5c4)n3c2)on1 | > 400 nM | – | – | – | – | – | – | – |
| COc1cnc2ccc(C3(c4nnc5c(F)cc(-c6cc(C)no6)cn45)CC3)cc2c1 | 93 nM | – | – | – | – | – | – | – |
| CC[C@@H](c1ccc2ncc(OC)cc2c1)c1nnc2c(F)cc(-c3cc(C)no3)cn12 | 28 nM | 67 nM | – | – | – | – | – | – |
| Cc1cc(-c2cc(F)c3nnc([C@@H](C)c4ccc5ncc(O)cc5c4)n3c2)on1 | – | – | – | – | – | – | – | Drug metabolism [12]: metabolite_detected; Drug metabolism [13]: metabolite_detected; Drug metabolism [14]: metabolite_detected |
| COc1cnc2ccc([C@H](C)c3nnc4c(F)cc(-c5cc(CO)no5)cn34)cc2c1 | – | – | – | – | – | – | – | Drug metabolism [12]: metabolite_detected; Drug metabolism [13]: metabolite_detected; Drug metabolism [14]: metabolite_detected |
| Cc1cc(-c2cc(F)c3nnc([C@@H](C)c4ccc5ncc(OCCO)cc5c4)n3c2)on1 | – | – | – | – | – | – | – | Drug metabolism [15]: metabolite_detected; Drug metabolism [16]: metabolite_detected; Drug metabolism [17]: metabolite_detected; Drug metabolism [18]: metabolite_detected; Drug metabolism [19]: metabolite_detected |
| Cc1cc(-c2cc(F)c3nnc([C@@H](C)c4ccc5ncc(OCC(=O)O)cc5c4)n3c2)on1 | – | – | – | – | – | – | – | Drug metabolism [15]: metabolite_detected; Drug metabolism [16]: metabolite_detected; Drug metabolism [17]: metabolite_detected; Drug metabolism [18]: metabolite_detected; Drug metabolism [19]: metabolite_detected |
